From ChEMBL document CHEMBL4321838, “Drug Design Targeting T-Cell Factor-Driven Epithelial-Mesenchymal Transition as a Therapeutic Strategy for Colorectal Cancer” (J Med Chem, 2019)
≈ marks a conversion by molar mass, not a printed value. Values belong to the molecule of their own block, whether it stands above or below them. Calls of active or inactive are those of the source.

Assays:
[1] = Metabolic stability in CD-1 mouse inactive microsomes incubated for 1 hr by LC-MS/MS analysis; type: ADME, Microsome
SW-620 [2] = assay: Antiinvasive activity in human SW620 organoids transduced with NucLight-Red virus assessed as inhibition of cell invasion at 10 uM incubated for 72 hrs and measured after 72 hrs by matrigel based fluorescence analysis; type: functional
Method in brief: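 NucLight-Red-labelled SW620 organoids treated 72 h at 10 μM in 0.1% DMSO, then dissociated. 5,000 live cells per well seeded in 50% Matrigel in the upper chamber of a migration plate, 0.5% FBS above and 20% FBS below. Invading cells tracked by bottom-side fluorescence over days, six replicates per condition.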

SW-620 [3] = assay: Anticlonogenic activity against human SW620 cells assessed as loss of cancer stem cell stemness by measuring inhibition of colony formation at 10 uM incubated for 24 hrs followed by replating and measured after 7 days by clonogenic assay; type: functional, cell-based
[4] = Drug metabolism in CD-1 mouse active microsomes assessed as CYP450-mediated oxidative phase 1 metabolite formation measured within 30 mins by LC-MS/MS analysis; type: ADME; details: 0.5 h
SW-620 [5] = assay: Cytotoxicity against human SW620 organoids assessed as cell death with loss of membrane integrity after 72 hrs by CellTox Green assay; type: functional, cell-based; details: SW-620, 72 h
Method in brief: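 SW620 tumor organoids exposed 72 h to inhibitor over 0–40 μM together with CellTox Green Express (0.5X). Whole-well mean fluorescence imaged (ex 488, em 500–550 nm). Normalised to lysis buffer as 0% viability and 0.4% DMSO as 100% viability.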

[6] = Cmax in CD-1 mouse at 50 mg/kg, ip by LC-MS/MS analysis; type: ADME, organism-based; design: dose 50 mg/kg, route intraperitoneal; details: in vivo
Method in brief: (§1)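 Female CD-1 mice, single IP injection at 50 mg/kg in 100% DMSO. Sampling from 0.25 to 24 h, three mice per time point (21 per compound). Heparinised blood was spun to plasma, mixed 1:1 with acidified acetonitrile (0.1% formic acid or 0.1% TFA depending on compound), centrifuged, then measured by LC-MS/MS.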

[7] = Half life of terminal disposition phase in CD-1 mouse at 50 mg/kg, ip by LC-MS/MS analysis; type: ADME, organism-based; details: in vivo, read-out: t1/2lambda (converted); method in brief: as §1
Mus musculus = assay: Apparent volume of drug distribution in CD-1 mouse at 50 mg/kg, ip by LC-MS/MS analysis; type: ADME, organism-based; details: in vivo; method in brief: as §1
[8] = molecular target: T1, DNA topoisomerase 2-alpha (Homo sapiens, UniProt P11388); assay: Inhibition of topoisomerase 2alpha dependent TCF transcription in human SW620 organoids transduced with TOPflash luminescent reporter after 72 hrs by luciferase based TOPFlash reporter gene assay
T1 sequence (P11388 whole entry): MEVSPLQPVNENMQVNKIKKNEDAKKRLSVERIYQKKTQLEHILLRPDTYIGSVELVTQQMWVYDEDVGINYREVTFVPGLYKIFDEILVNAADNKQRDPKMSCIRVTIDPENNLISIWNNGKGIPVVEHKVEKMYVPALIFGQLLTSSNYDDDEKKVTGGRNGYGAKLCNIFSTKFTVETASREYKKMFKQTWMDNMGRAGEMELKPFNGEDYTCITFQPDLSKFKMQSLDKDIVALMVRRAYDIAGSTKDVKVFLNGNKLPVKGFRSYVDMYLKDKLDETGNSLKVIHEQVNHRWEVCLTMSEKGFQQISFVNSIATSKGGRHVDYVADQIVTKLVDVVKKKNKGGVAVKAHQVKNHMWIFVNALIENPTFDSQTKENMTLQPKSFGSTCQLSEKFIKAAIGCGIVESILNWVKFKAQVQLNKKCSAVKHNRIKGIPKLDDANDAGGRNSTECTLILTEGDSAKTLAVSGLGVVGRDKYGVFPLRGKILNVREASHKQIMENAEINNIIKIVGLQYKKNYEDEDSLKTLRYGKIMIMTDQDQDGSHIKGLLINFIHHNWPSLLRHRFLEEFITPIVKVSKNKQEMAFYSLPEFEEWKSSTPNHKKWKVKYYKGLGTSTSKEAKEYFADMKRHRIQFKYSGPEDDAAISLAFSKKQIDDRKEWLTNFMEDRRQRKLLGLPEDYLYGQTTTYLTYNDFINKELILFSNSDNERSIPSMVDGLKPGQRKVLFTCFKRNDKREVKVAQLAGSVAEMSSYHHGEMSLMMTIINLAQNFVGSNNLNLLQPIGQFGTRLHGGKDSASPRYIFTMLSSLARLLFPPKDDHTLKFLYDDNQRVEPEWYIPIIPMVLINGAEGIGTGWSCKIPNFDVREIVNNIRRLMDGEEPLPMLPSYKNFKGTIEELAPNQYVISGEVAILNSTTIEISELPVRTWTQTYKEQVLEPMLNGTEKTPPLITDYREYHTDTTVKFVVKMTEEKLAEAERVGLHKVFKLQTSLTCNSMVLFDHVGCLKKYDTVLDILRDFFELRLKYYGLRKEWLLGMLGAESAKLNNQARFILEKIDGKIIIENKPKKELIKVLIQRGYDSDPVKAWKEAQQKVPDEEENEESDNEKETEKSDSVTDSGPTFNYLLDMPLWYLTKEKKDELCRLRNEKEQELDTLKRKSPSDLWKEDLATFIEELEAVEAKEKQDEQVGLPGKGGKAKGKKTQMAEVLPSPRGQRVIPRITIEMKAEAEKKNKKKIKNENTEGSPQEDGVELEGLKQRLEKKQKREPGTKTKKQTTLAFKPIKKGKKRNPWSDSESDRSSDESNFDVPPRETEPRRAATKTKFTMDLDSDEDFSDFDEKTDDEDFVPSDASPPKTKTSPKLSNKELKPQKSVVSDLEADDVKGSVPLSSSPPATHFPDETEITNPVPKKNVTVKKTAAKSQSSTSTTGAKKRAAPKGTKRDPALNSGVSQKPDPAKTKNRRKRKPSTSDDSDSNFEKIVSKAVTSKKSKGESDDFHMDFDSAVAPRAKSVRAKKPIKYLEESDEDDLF
Method in brief: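 SW620 cells stably carrying pCDH-TOPflash-luc grown as organoids: 5,000 cells per U-bottom well in phenol red-free RPMI with 5% FBS and 2% Matrigel, 72 h. Inhibitor then applied 72 h. One-Glo luciferase and CellTiter-Glo 3D added 1:1. Luciferase signal normalised to viability, then to DMSO controls.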

[9] = Half life in CD-1 mouse microsomes measured up to 1 hr by LC-MS analysis; type: ADME, Microsome
Method in brief: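 Female CD-1 mouse liver microsomes (0.5 mg/mL), substrate 1 μg/mL and 1.5 mM NADPH in 0.1 M phosphate buffer pH 7.4 at 37 °C. Samples taken from 0 to 60 min and quenched with an equal volume of acetonitrile. Parent compound remaining measured by LC-MS/MS without internal standard.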

[10] = Drug metabolism in CD-1 mouse active microsomes assessed as metabolite formation at rate of first-order kinetics by LC-MS/MS analysis; type: ADME, Microsome
[11] = molecular target: T1, DNA topoisomerase 2-alpha; assay: Inhibition of human topoisomerase 2alpha mediated decatenation at 30 uM using kDNA as susbtrate preincubated for 20 mins followed by substrate and ATP addition and measured after 1 hr by ethidium bromide staining based gel electrophoresis method relative to control
Method in brief: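 Human TOP2A (3 U) preincubated 20 min at 37 °C with compound at 30 μM in 1.2% DMSO. Reaction started with 2 mM ATP and 35 ng kDNA and run 1 h at 37 °C. Products resolved on 0.8% agarose in TBE with 0.2 μg/mL ethidium bromide; decatenated bands compared with vehicle.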

[12] = Aqueous solubility of compound in PBS at 1 mg after 18 hrs by UV based analysis; type: physicochemical
Method in brief: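 Undissolved material removed by centrifugation at 5,000g for 45 min. UV absorption compared with a fully saturated 1-propanol solution; solubility derived by linear regression.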

[13] = Tmax in CD-1 mouse at 50 mg/kg, ip by LC-MS/MS analysis; type: ADME, organism-based; details: in vivo; method in brief: as §1
[14] = Clearance in CD-1 mouse at 50 mg/kg, ip by LC-MS/MS analysis; type: ADME, organism-based; details: in vivo; method in brief: as §1
[15] = AUC(0 to t) in CD-1 mouse at 50 mg/kg, ip by LC-MS/MS analysis; type: ADME, organism-based; details: in vivo; method in brief: as §1
[16] = molecular target: T1, DNA topoisomerase 2-alpha; assay: Poison activity at topoisomerase 2alpha in human SW620 cells assessed as induction of DNA double stranded break by measuring gamma H2AX phosphorylation up to 40 uM after 6 hrs by Hoechst-33342 staining based immunofluorescence assay; type: cell-based
Method in brief: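 SW620 monolayers, 20,000 cells per well, treated with compound for 6 or 24 h. Fixed in 4% paraformaldehyde, then permeabilised and blocked. Stained with γ-H2AX antibody overnight at 4 °C, FITC secondary antibody, and Hoechst 33342, then imaged at 20x.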

[17] = molecular target: T1, DNA topoisomerase 2-alpha; assay: Inhibition of human topoisomerase 2alpha mediated decatenation using kDNA as susbtrate preincubated for 20 mins followed by substrate and ATP addition and measured after 1 hr by ethidium bromide staining based gel electrophoresis method
Method in brief: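 IC50 from decatenation gels: TOP2A at 4 U per reaction, compound as 2-fold serial dilutions from 58.6 nM to 30 μM, 20 min preincubation. Then 2 mM ATP plus 35 ng kDNA for 1 h at 37 °C. Gels were 0.8% agarose with ethidium bromide, with decatenated and catenated DNA marker lanes.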

SW-620 [18] = assay: Cytotoxicity against human SW620 organoids assessed as growth inhibition at 10 uM after 72 hrs by brightfield imaging of organoid volume
SW-620 [19] = assay: Induction of early stage cell death in human SW620 organoids transfected with EcadPro-RFP reporter assessed as loss of RFP reporter activity at 40 uM at after 72 hrs by Hoechst 33342 staining based mCherryRFP reporter gene assay; details: sw-620, 72 h
SW-620 [20] = assay: Induction of apoptosis in human SW620 organoids assessed as increase in cleaved caspase 3/7 level at 40 uM after 72 hrs by caspase-glo 3/7 luminescence assay relative to control; type: functional
Method in brief: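 SW620 cells, 2,000 per well in 384-well ultra-low attachment plates with 2% Matrigel, grown 72 h into organoids, then dosed 72 h. Caspase-Glo 3/7 reagent added 1:1 and shaken 30 min; luminescence read. Staurosporine served as positive control and 0.4% DMSO as negative control.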

[21] = molecular target: T1, DNA topoisomerase 2-alpha; assay: Inhibition of topoisomerase 2alpha in human SW620 organoids transfected with EcadPro-RFP reporter assessed as reversion of epithelial-mesenchymal transition by measuring increase in E-cadherin expression up to 40 uM after 72 hrs by Hoechst 33342 staining based mCherryRFP reporter gene assay
Method in brief: (§2)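 SW620 cells stably carrying VimPro-GFP or EcadPro-mCherry (puromycin selected) grown as organoids and dosed 72 h. Stained with 16 μM Hoechst 33342 for 1 h and imaged as 15 z-layers, 26.5 μm apart. Nuclei segmented and GFP- or mCherry-positive cells counted above background thresholds. Percent positive cells normalised to DMSO.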

[22] = molecular target: T1, DNA topoisomerase 2-alpha; assay: Inhibition of topoisomerase 2alpha in human SW620 organoids transfected with VimPro-GFP reporter assessed as reversion of epithelial-mesenchymal transition by measuring reduction in vimentin expression up to 40 uM after 72 hrs by Hoechst 33342 staining based GFP reporter gene assay; method in brief: as §2

Stability [1]: Stable | Drug metabolism [4]: Metabolite_Notdetected | Cmax [6]: 707 ng/mL | half-life [7]: 266 min | Vz (Mus musculus): 108.9 L/kg | IC50 [8]: 1000 nM | t1/2 [9]: > 60 min | Drug metabolism [10]: Metabolite_Detected | inhibition [11]: 100% | solubility thermodynamic at 18 h [12]: 28 µg/mL (≈ 88 µM) | Tmax [13]: 15 min | CL/F [14]: 283 mL/min/kg | AUC(0-t) [15]: 2840 ng·h/mL
Compound: CC(=O)Nc1ccc2c(-c3cc4ccccc4o3)ccnc2c1O
inhibition (SW-620 [2]): Active | inhibition (SW-620 [3]): Active | EC50 (SW-620 [5]): > 30000 nM

Compound: Cn1ccc2c(c1=O)C(=O)c1nccc3c1c-2nc1ccccc13 [NEOAMPHIMIDINE]
Activity [16]: Not Active

IC50 [17]: 1300 nM | IC50 [8]: 4700 nM | inhibition [11]: 97%
Compound: CC(C)(C)C(=O)Nc1ccc2c(-c3ccccc3)ccnc2c1O
inhibition (SW-620 [2]): Active | inhibition (SW-620 [3]): Active | EC50 (SW-620 [5]): > 30000 nM

IC50 [8]: 1700 nM | inhibition [11]: 86%
Compound: CC(=O)Nc1ccc2c(-c3ccoc3)ccnc2c1O
inhibition (SW-620 [2]): Active | inhibition (SW-620 [3]): Active | EC50 (SW-620 [5]): > 30000 nM

inhibition [11]: 0%
Compound: CC(=O)Nc1ccc2c(-c3cc(Cl)ccc3O)ccnc2c1O

Stability [1]: Stable | Drug metabolism [4]: Metabolite_Notdetected | Cmax [6]: 1980 ng/mL | half-life [7]: 350 min | Vz (Mus musculus): 69.3 L/kg | IC50 [8]: 1100 nM | t1/2 [9]: 30.18 min | Drug metabolism [10]: Metabolite_Detected | inhibition [11]: 100% | inhibition [21]: Active | solubility thermodynamic at 18 h [12]: 45 µg/mL (≈ 112 µM) | Tmax [13]: 15 min | CL/F [14]: 137 mL/min/kg | AUC(0-t) [15]: 5890 ng·h/mL | inhibition [22]: Active
Compound: O=C(CN1CCOCC1)Nc1ccc2c(-c3cc4ccccc4o3)ccnc2c1O
growth inhibition (GI) (SW-620 [18]): Active | EC50 (SW-620 [5]): 22000 nM | Activity (SW-620 [19]): Active | fold change (FC) (SW-620 [20]): 3

inhibition [11]: 1%
Compound: CC(=O)Nc1ccc2c(-c3ccc(F)cc3)ccnc2c1O

inhibition [11]: 1%
Compound: CC(=O)Nc1ccccc1-c1ccnc2c(O)c(NC(=O)CCN3CCOCC3)ccc12

inhibition [11]: 0%
Compound: COc1c(NC(C)=O)ccc2c(-c3cc(F)ccc3O)ccnc12

Stability [1]: Stable | IC50 [17]: 1900 nM | Drug metabolism [4]: Metabolite_Notdetected | IC50 [8]: 2000 nM | Drug metabolism [10]: Metabolite_Detected | inhibition [11]: 97%
Compound: CC(=O)Nc1ccc(-c2ccnc3c(O)c(NC(C)=O)ccc23)cc1
inhibition (SW-620 [2]): Active | inhibition (SW-620 [3]): Active | EC50 (SW-620 [5]): > 30000 nM

inhibition [11]: 3%
Compound: CC(=O)Nc1cccc(-c2ccnc3c(O)c(NC(C)=O)ccc23)c1

inhibition [11]: 0%
Compound: COc1ccc(F)cc1-c1ccnc2c(OC)c(NC(C)=O)ccc12

inhibition [11]: 1%
Compound: CC(=O)Nc1ccccc1-c1ccnc2c(O)c(NC(C)=O)ccc12
